The results in this text go back to ChEMBL document CHEMBL1157126, “Synthesis and biological activity of N(4)-phenylsubstituted-6-(2,4-dichloro phenylmethyl)-7H-pyrrolo[2,3-d]pyrimidine-2,4-diamines as vascular endothelial growth factor receptor-2 inhibitors and antiangiogenic and antitumor agents” (Bioorg Med Chem, 2010).

The test system of one assay is A-431. The experiment in a line: Antiproliferative activity against human A431 cells after 48 hrs by quant dye staining-based UV spectroscopy. The format is functional, cell-based. The following applies: A-431, 48 h.
In assay [1] the target is T1, Platelet-derived growth factor receptor beta (Homo sapiens, UniProt P09619). The experiment in a line: Inhibition of PDGFRbeta phosphorylation in human SF539 cells after 10 mins by FLISA.
The target of assay [2] is Epidermal growth factor receptor (Homo sapiens, UniProt P00533). The experiment in a line: Inhibition of EGFR phosphorylation in human A431 cells after 10 mins by FLISA. The class given is cell-based, A-431.
In assay [3] the target is Vascular endothelial growth factor receptor 1 (Homo sapiens, UniProt P17948). The experiment in a line: Inhibition of VEGFR1 phosphorylation in human A498 cells after 10 mins by FLISA. The format is cell-based.
Assay [4] deals with T2, Vascular endothelial growth factor receptor 2 (Homo sapiens, UniProt P35968). The experiment in a line: Inhibition of VEGFR2 phosphorylation in human U251 cells after 10 mins by FLISA. The format is cell-based, U-251.
The target of assay [5] is T2, Vascular endothelial growth factor receptor 2. The experiment in a line: Ratio of semaxanib IC50 to compound IC50 for VEGFR2 phosphorylation in human U251 cells. The class given is cell-based. The following applies: U-251.
Assay [6] has as its system B16-F10. The following applies: Mus musculus, 10 mg/kg.
In assay [7] the target is T1, Platelet-derived growth factor receptor beta. The assay is described as follows: Inhibition of PDGF-stimulated PDGFRbeta phosphorylation expressed in human SF-539 cells by chemiluminescence assay.
Assay [8] relates to B16-F10. The following applies: Mus musculus, 10 mg/kg. This is another data set of the same source.
The test system of assay [9] is B16-F10. The following applies: Mus musculus, 10 mg/kg. The source holds these as a separate data set.
Assay [10] concerns B16-F10. The experiment in a line: Antitumor activity against mouse B16F10 cells xenografted in NCr nu/nu mouse assessed as inhibition of lung metastasis at 35 mg/kg, ip administered after 9 days of tumor implantation for weekly 3 times measured on day 28 post-implantation by hematoxylin-eosin staining. The class given is functional, organism-based. Set-up: dose 35 mg/kg. A digest of the protocol: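 Male athymic NCr nu/nu mice (8 weeks) received 50,000 B16-F10 cells SQ behind the ear, 5–6/group, two experiments. Drug given IP in sterile water (from 30 mM DMSO stocks) Mon/Wed/Fri starting day 9; shams received water. On day 28 lungs excised, formalin-fixed, paraffin-embedded. Metastases per lung lobe counted on three H&E sections. Mean ± SEM, one-way ANOVA with Neuman-Keuls.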

The subject of assay [11] is B16-F10. The assay is described as follows: Antitumor activity against mouse B16F10 cells xenografted in NCr nu/nu mouse assessed as antiangiogenic activity-related decrease in tumor vascularity at 35 mg/kg, ip administered after 9 days of tumor implantation for weekly 3 times measured on day 28 post-implantation. The class given is functional, organism-based. On the set-up: dose 35 mg/kg. A digest of the protocol:
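50,000 B16-F10 melanoma cells injected SQ behind the ear of 8-week-old male athymic NCr nu/nu mice, 5–6 animals/group, two experiments. IP dosing in sterile water (from 30 mM DMSO stocks) Mon/Wed/Fri from day 9; shams got water. Tumors excised day 28, formalin-fixed, paraffin-embedded, H&E stained. Vessels counted per unit area in 5 fields at 100× and averaged. Mean ± SEM, one-way ANOVA, Neuman-Keuls.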

For assay [12], the system named is B16-F10. The experiment in a line: Antitumor activity against mouse B16F10 cells xenografted in NCr nu/nu mouse assessed as inhibition of tumor growth at 35 mg/kg, ip administered after 9 days of tumor implantation for weekly 3 times measured on day 28 post-implantation. The class given is functional, organism-based. On the set-up: dose 35 mg/kg. A digest of the protocol:
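B16-F10 cells (50,000) implanted SQ behind the ear of 8-week-old male athymic NCr nu/nu mice, 5–6/group, two experiments. IP dosing in sterile water (from 30 mM DMSO stocks) Mon/Wed/Fri from day 9; water-only shams. Length, width and depth measured by calipers three times weekly; volume = L×W×D. Growth rate is the linear-regression slope from day 9 to day 28. Mean ± SEM, one-way ANOVA.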

SMILES strings stand for the structures. Calls of active or inactive are those of the source. The rule behind the calls is not given here. Bounds are passed on as bounds.

The term IC50 denotes the point on the concentration scale where inhibition reaches its midpoint. Low values mean higher potency, high ones lower potency.

T1 sequence (P09619 whole entry): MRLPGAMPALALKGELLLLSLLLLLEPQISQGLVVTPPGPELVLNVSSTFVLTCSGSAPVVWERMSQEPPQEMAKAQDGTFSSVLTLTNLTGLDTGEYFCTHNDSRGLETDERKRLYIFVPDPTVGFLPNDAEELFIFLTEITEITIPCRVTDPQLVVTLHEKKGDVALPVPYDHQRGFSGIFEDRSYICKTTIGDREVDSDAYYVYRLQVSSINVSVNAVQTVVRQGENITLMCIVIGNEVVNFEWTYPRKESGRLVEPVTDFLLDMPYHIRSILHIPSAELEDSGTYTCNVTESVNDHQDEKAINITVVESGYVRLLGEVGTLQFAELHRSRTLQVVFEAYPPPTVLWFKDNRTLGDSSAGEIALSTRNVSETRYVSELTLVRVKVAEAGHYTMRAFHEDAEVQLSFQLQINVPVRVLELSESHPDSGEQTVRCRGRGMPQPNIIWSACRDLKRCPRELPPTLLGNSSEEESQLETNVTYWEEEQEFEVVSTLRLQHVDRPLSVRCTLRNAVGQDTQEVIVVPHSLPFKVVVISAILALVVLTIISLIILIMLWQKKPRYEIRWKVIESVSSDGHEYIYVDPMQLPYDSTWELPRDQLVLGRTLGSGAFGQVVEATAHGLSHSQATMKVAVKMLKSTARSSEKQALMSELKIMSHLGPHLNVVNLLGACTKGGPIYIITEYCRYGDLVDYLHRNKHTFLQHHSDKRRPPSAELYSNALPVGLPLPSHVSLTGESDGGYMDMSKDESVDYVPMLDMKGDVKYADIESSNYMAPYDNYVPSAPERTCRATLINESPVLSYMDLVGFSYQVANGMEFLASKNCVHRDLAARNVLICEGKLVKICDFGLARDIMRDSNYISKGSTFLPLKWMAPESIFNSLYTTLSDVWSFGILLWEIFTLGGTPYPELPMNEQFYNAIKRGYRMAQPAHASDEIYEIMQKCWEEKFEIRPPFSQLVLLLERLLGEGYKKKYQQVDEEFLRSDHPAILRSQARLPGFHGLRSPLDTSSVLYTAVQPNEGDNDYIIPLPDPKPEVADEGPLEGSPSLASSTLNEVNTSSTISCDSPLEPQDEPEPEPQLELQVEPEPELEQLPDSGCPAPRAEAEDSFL
T2 sequence (P35968 whole entry): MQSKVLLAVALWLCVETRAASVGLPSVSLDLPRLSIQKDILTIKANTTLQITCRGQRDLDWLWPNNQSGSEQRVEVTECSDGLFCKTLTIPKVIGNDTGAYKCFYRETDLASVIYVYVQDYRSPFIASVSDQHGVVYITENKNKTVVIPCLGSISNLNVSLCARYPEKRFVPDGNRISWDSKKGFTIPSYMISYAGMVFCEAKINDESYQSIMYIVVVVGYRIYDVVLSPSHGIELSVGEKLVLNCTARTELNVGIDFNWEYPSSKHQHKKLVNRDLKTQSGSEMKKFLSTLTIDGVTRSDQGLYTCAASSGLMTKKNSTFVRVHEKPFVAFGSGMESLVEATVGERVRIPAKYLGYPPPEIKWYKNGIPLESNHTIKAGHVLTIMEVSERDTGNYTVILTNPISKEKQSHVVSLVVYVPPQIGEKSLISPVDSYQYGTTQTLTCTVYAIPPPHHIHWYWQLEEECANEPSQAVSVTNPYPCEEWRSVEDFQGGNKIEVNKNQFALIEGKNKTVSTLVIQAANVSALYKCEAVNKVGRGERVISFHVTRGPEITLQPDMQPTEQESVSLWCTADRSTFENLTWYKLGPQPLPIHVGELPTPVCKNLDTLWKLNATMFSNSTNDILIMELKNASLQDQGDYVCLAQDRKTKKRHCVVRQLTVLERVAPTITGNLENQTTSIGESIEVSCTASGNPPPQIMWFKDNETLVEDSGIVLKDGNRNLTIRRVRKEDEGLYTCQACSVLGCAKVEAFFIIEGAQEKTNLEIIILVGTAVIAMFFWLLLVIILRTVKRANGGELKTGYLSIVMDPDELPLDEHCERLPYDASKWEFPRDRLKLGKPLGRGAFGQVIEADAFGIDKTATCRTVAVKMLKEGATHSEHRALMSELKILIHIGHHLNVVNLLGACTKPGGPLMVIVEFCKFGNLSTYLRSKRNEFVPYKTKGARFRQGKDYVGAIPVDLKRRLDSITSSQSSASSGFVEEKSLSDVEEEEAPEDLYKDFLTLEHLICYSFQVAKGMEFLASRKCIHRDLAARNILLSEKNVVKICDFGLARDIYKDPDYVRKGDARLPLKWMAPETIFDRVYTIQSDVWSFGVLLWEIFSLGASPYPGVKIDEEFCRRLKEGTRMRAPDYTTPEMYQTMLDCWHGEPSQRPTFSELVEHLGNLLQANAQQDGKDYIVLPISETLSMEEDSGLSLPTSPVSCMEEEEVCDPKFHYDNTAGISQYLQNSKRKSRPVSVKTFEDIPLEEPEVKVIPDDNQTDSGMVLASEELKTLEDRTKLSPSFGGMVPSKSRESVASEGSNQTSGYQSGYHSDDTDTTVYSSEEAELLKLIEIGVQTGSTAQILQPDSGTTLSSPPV
Chain of Vascular endothelial growth factor receptor 1 (P17948 whole entry): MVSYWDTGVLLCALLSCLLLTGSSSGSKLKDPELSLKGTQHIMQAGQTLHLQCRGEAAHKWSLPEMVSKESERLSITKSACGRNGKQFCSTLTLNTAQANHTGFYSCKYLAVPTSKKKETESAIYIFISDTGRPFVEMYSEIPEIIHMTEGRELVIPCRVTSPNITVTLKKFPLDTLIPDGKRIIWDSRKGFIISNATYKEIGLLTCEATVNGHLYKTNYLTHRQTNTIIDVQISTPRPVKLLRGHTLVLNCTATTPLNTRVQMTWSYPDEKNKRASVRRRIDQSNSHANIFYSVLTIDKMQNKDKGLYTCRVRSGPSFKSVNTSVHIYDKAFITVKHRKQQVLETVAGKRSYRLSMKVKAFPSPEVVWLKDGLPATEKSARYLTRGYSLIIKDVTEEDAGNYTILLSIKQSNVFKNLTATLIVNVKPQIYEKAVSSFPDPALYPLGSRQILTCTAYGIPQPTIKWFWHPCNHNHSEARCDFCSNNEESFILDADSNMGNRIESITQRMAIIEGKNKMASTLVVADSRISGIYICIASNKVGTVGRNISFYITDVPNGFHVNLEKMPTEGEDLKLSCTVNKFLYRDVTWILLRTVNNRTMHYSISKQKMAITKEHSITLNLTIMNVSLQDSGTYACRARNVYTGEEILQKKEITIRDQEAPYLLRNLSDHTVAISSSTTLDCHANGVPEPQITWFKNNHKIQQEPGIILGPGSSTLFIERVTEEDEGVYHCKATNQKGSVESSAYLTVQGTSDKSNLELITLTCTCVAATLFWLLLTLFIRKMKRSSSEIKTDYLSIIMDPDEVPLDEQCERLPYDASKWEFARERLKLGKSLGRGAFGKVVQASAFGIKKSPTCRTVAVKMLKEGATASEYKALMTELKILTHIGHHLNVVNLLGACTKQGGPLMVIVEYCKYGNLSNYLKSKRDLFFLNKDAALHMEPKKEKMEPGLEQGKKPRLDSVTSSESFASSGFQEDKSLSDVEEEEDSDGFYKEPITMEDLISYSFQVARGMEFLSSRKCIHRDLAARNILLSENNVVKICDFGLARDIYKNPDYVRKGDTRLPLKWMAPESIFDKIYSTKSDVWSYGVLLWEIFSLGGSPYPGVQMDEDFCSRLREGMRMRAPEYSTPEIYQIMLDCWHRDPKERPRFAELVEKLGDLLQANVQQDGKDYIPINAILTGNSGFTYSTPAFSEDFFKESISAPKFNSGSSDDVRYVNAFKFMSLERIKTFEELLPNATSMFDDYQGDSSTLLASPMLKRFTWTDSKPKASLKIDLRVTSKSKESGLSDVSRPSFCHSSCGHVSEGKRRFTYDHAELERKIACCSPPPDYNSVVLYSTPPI
Chain of Epidermal growth factor receptor (P00533 whole entry): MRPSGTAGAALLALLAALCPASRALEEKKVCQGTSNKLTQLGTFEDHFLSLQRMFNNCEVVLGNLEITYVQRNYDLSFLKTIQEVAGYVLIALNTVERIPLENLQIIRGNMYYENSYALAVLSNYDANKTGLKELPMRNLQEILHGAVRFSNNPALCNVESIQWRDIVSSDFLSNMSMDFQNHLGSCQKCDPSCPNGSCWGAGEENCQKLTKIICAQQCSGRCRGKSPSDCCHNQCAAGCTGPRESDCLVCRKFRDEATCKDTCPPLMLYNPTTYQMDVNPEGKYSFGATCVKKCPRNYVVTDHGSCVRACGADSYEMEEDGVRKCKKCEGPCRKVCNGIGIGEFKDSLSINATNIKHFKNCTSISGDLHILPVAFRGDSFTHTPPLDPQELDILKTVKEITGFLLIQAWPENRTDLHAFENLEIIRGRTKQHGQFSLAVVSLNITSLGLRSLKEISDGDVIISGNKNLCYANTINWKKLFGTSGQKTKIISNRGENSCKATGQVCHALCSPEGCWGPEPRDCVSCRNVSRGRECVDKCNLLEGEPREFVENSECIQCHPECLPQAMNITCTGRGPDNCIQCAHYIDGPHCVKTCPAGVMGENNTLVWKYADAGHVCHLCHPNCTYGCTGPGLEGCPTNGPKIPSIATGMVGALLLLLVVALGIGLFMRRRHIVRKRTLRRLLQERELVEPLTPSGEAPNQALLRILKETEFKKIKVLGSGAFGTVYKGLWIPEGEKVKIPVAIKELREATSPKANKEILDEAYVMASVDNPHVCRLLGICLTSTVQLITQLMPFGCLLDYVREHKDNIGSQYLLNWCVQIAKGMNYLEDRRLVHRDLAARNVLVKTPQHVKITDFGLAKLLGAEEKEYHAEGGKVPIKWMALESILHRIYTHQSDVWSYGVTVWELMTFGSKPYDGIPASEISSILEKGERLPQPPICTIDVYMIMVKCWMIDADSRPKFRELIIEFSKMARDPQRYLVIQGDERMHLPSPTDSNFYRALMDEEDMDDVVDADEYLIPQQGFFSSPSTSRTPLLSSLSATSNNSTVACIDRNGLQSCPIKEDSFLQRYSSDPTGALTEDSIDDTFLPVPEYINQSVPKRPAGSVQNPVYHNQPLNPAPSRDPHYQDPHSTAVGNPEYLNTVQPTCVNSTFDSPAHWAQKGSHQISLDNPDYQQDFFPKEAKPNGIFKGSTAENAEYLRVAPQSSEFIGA

Turning to `CC(C)c1ccccc1Nc1nc(N)nc2[nH]c(Cc3ccc(Cl)cc3Cl)cc12`, the IC50 in the assay on A-431 was 160 µM; in assay [1], 43 µM; in [2], 96.4 µM; in assay [3], 163 µM; in [4], more than 300 µM.
The corresponding values for `COc1ccc(OC)c(Cc2cc3c(Nc4cccc(Br)c4)ncnc3[nH]2)c1` are 191 µM, 171 µM, more than 300 µM, more than 300 µM and more than 300 µM.
On to `Nc1nc(Nc2cccc(F)c2)c2cc(Cc3ccc(Cl)cc3Cl)[nH]c2n1`, for which the IC50 amounted to 45.2 µM in the assay on A-431; 183 µM in assay [1]; 162 µM in assay [2]; 163 µM in assay [3]; 0.3 µM in [4]. Further, in assay [5], the Ratio IC50 turned out to be 40.
Take `CC(C)c1ccc(Nc2nc(N)nc3[nH]c(Cc4ccc(Cl)cc4Cl)cc23)cc1`: the 50% inhibitory concentration (IC50) in the assay on A-431 stood at 26.2 µM; in [1], 175 µM; in assay [2], 45.6 µM; in assay [3] it was 157 µM; in [4], 1.4 µM. The Ratio IC50 in [5] was 8.
With `C#Cc1cccc(Nc2nc(N)nc3[nH]c(Cc4ccc(Cl)cc4Cl)cc23)c1`, the IC50 is 9.5 µM in the assay with A-431; more than 300 µM in assay [1]; 55.2 µM in [2]; more than 300 µM in assay [3]; 85.6 µM in [4].
On to `C#Cc1cccc(Nc2ncnc3[nH]c(Cc4ccc(Cl)cc4Cl)cc23)c1`, for which the IC50 in the assay with A-431 was more than 300 µM; in [1] it was 142 µM; in [2], more than 300 µM; in [3], more than 300 µM; in assay [4], more than 300 µM.
Take `Cc1[nH]c(/C=C2\C(=O)Nc3ccccc32)c(C)c1CCC(=O)O` [ORANTINIB]: the inhibition result in the assay with B16-F10 [6], with B16-F10 [8] and in the assay with B16-F10 [9] was “Active” throughout. This compound yielded a half-inhibitory concentration (IC50) in assay [7] of 100 nM.
As for `Cc1ccccc1Cc1cc2c(Nc3cccc(Br)c3)nc(N)nc2[nH]1`, the inhibition entry in the assay with B16-F10 [10], with B16-F10 [11] and with B16-F10 [12] was “Active” throughout. Moreover, the IC50 in assay [1] was more than 50 µM.
Take `Nc1nc(Nc2cccc(C(F)(F)F)c2)c2cc(Cc3ccc(Cl)cc3Cl)[nH]c2n1`: the IC50 was 195 µM in the assay with A-431; more than 300 µM in assay [1]; 27.2 µM in assay [2]; 156 µM in assay [3]; more than 300 µM in [4].
Consider `Cc1ccccc1Cc1cc2c(Nc3cccc(Br)c3)ncnc2[nH]1`, for which the half-maximal inhibitory concentration (IC50) with A-431 is 9.5 µM; in [1] it was 182 µM; in assay [2], more than 300 µM; in assay [3] it was more than 300 µM; in assay [4] it was 27.2 µM.
For `Nc1nc(Nc2ccc(Cl)cc2F)c2cc(Cc3ccc(Cl)cc3Cl)[nH]c2n1`, the 50% inhibitory concentration (IC50) in the assay with A-431 stood at 4.9 µM; in assay [1], 24.6 µM; in assay [2], 2.5 µM; in assay [3], 70.9 µM; in assay [4], 45.7 µM. The Ratio IC50 in assay [5] worked out at 0.26.
For `FC(F)(F)c1cccc(Nc2ncnc3[nH]c(Cc4ccc(Cl)cc4Cl)cc23)c1`, the IC50 is more than 300 µM with A-431; 110 µM in assay [1]; 33.1 µM in assay [2]; more than 300 µM in assay [3]; more than 300 µM in assay [4].
Regarding `Clc1ccc(Cc2cc3c(Nc4cccc(Br)c4)ncnc3[nH]2)c(Cl)c1`, the IC50 in the assay with A-431 is 4.5 µM; in assay [1], 220 µM; in [2] it was more than 300 µM; in assay [3] it was 151 µM; in assay [4], more than 300 µM.
Take `Nc1nc(Nc2ccc(C(F)(F)F)c(F)c2)c2cc(Cc3ccc(Cl)cc3Cl)[nH]c2n1`: the IC50 in the assay with A-431 was 13.8 µM; in [1], more than 300 µM; in assay [2], 91.7 µM; in assay [3], more than 300 µM; in assay [4] it was 113 µM.
In the case of `Nc1nc(Nc2ccc(Br)cc2Cl)c2cc(Cc3ccc(Cl)cc3Cl)[nH]c2n1`, the 50% inhibitory concentration (IC50) in the assay with A-431 is 16.2 µM; in assay [1] it was more than 300 µM; in assay [2] it was more than 300 µM; in [3] it was more than 300 µM; in assay [4], 0.1 µM. For the same compound, the inhibition entry in the assay on B16-F10 [10], in the assay with B16-F10 [11] and with B16-F10 [12] was “Active” each time. For the same compound, the Ratio IC50 in assay [5] worked out at 100.
